Experimental findings from ChEMBL document CHEMBL1145058, “Hydroxyurea analogues as kinetic and mechanistic probes of the nitric oxide producing reactions of hydroxyurea and oxyhemoglobin” (J Med Chem, 2003) are described below.

A short description of series [1]: Dissociation constant (PKa) was determined. In kind it is physicochemical.
The nature of series [2]: Half peak chemical potential versus Ag/Agcl was determined. The class given is ADME.
Series [3] is described as follows: Nitrate production was measured with Sievers 280 nitric oxide analyzer chemiluminescence. In kind it is ADME. Put shortly:
(§1)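 Oxyhemoglobin reacted with hydroxyurea derivatives at 50 mM in 0.1 M sodium phosphate, pH 7.3; nitrite and nitrate products quantified by nitric oxide analyzer chemiluminescence; n = 3.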

Series [4] can be described thus: Nitrite production was measured with Sievers 280 nitric oxide analyzer chemiluminescence. The class given is ADME. Put shortly:
as §1

The nature of series [5]: Apparent rate constant was determined. The class given is ADME. Put shortly:
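Adult human oxyhemoglobin (70 μM in heme; also HbS) in 0.1 M sodium phosphate, pH 7.3, mixed with hydroxyurea derivative at 50 mM (5 mM for one poorly soluble analogue), 25 °C under air. UV-visible absorption recorded every 5 min for up to 12 h. Apparent first-order rate constant in min^-1 derived from the spectral kinetics; mean ± SD, n = 3.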

Consider `O=C(NO)Nc1ccccc1`, for which the pKa in series [1] was determined as 10.3. Further, in series [2], the Ep2/2 was determined as 433 mV. In series [3], this compound registered a Nitrate of 26.1 µM. In series [4], this compound came in with a Nitrite of 7.3 µM. The rate constant app in series [5] was found to be 0.0624 min⁻¹.
`COc1ccc(NC(=O)NO)cc1` came in with a pKa in series [1] of 10.2. Also, the Ep2/2 in series [2] is recorded as 560 mV. Besides, the rate constant app in series [5] stood at 0.00194 min⁻¹.
In series [1], `CCN(CC)C(=O)NO` had a pKa of 10.8. Further, the Ep2/2 in series [2] is 705 mV. For the same compound, the Nitrate in series [3] came to 18.5 µM. The Nitrite in series [4] worked out at 6.1 µM. The rate constant app in series [5] was 0.00226 min⁻¹.
Regarding `NC(=O)NO` [HYDROXYUREA], the pKa in series [1] is 10.7. The Ep2/2 in series [2] is recorded as 948 mV. Besides, the Nitrate in series [3] is 25.1 µM. The compound also yielded a Nitrite in series [4] of 9.4 µM. In addition, in series [5], the rate constant app worked out at 0.000754 min⁻¹.
Regarding `CN(O)C(N)=O`, the pKa in series [1] was found to be 9.95. Besides, in series [2], the Ep2/2 is listed as 588 mV. In addition, the Nitrate in series [3] amounted to 7.5 µM. Also, the Nitrite in series [4] stood at 6.3 µM. In addition, in series [5], the rate constant app is 0.0393 min⁻¹.
As for `CONC(N)=O`, in series [3], the Nitrate was 0 µM. The Nitrite in series [4] came out at 0 µM.
For the compound `CCCCNC(=O)NO`, in series [1], the pKa came out at 11. In series [2], this compound gave an Ep2/2 of 693 mV. Besides, the Nitrate in series [3] worked out at 3.5 µM. The compound further yielded a Nitrite in series [4] of 2.4 µM. Also, the rate constant app in series [5] was 0.00856 min⁻¹.
